Assay results taken from ChEMBL document CHEMBL5712087, “Targeting bromodomain-containing protein 4 (BRD4) inhibits MYC expression in colorectal cancer cells” (Neoplasia, 2019).
Calls of active or inactive are those of the source. No cut-off for these calls is given here.

Experiments:
Type in all cases: cell-based
[1] = target: T1, Protein cereblon/Bromodomain-containing protein 4 (Homo sapiens) (UniProt O60885+Q96SW2); assay: PROTAC activity at BRD4/Cereblon in human Caco-2 cells assessed as decrease in MYC protein expression at 5 to 10 uM for 24 hrs by Western blot analysis; details: dose 5-10 µM
Procedure, shortened: (§1)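 Eight CRC lines exposed 24 h to PROTAC at 5 or 10 µM (stocks 2 mM in DMSO, diluted in PBS or medium). Lysis in RIPA with protease/phosphatase inhibitors and 2.5 mmol/l DTT; 15 µg protein on 10% SDS-PAGE, semi-dry transfer to nitrocellulose. Anti-BRD4 or anti-MYC at 1:1,000 overnight at 4 °C; GAPDH or β-actin loading control; chemiluminescence.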

[2] = target: T1, Protein cereblon/Bromodomain-containing protein 4 (Homo sapiens); assay: PROTAC activity at BRD4/Cereblon in human HT-29 cells assessed as decrease in BRD4 protein degradation at 5 to 10 uM for 24 hrs by Western blot analysis; details: dose 5-10 µM; procedure, shortened: as §1
[3] = target: T1, Protein cereblon/Bromodomain-containing protein 4 (Homo sapiens); assay: PROTAC activity at BRD4/Cereblon in human LS174T cells assessed as decrease in MYC mRNA level at 100 to 1000 nM for 24 hrs by RT-qPCR analysis; details: dose 100-1000 nM
Procedure, shortened: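 Total RNA from 10^6 cells after 24 h treatment, Trizol-extracted and integrity-checked. 0.7 µg reverse transcribed, then SYBR-type qPCR: 95 °C 5 min, 40 cycles of 95 °C 15 s/60 °C 60 s. Melting curves checked. MYC or BRD4 normalised to PPIA and ACTB by ΔΔCq. At least three experiments; means ± SD.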

[4] = target: T1, Protein cereblon/Bromodomain-containing protein 4 (Homo sapiens); assay: PROTAC activity at BRD4/Cereblon in human SW480 cells assessed as decrease in MYC protein expression at 5 to 10 uM for 24 hrs by Western blot analysis; details: dose 5-10 µM; procedure, shortened: as §1
[5] = target: T1, Protein cereblon/Bromodomain-containing protein 4 (Homo sapiens); assay: PROTAC activity at BRD4/Cereblon in human COLO 320 cells assessed as decrease in MYC protein expression at 5 to 10 uM for 24 hrs by Western blot analysis; details: dose 5-10 µM; procedure, shortened: as §1
[6] = target: T1, Protein cereblon/Bromodomain-containing protein 4 (Homo sapiens); assay: PROTAC activity at BRD4/Cereblon in human SW480 cells assessed as decrease in BRD4 protein degradation at 5 to 10 uM for 24 hrs by Western blot analysis; details: dose 5-10 µM; procedure, shortened: as §1
[7] = target: T1, Protein cereblon/Bromodomain-containing protein 4 (Homo sapiens); assay: PROTAC activity at BRD4/Cereblon in human LS174T cells assessed as complete BRD4 protein degradation at […] for 24 hrs by Western blot analysis
Procedure, shortened: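 Cells treated 24 h across 1 nM–10 µM range (fibroblasts at 500/1000 nM). Immunoblot: RIPA lysate with 2.5 mmol/l DTT, 15 µg per lane on 10% SDS-PAGE, nitrocellulose, 5% milk block 1 h. BRD4 or MYC primary 1:1,000 overnight at 4 °C, HRP secondary 1:10,000 for 60 min; GAPDH/β-actin loading control; ECL detection.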

[8] = target: T2, von Hippel-Lindau disease tumor suppressor/Bromodomain-containing protein 4 (Homo sapiens) (UniProt O60885+P40337); assay: PROTAC activity at BRD4/VHL E3 ligase in human LS174T cells assessed as decrease in MYC mRNA level at 100 to 1000 nM for 24 hrs by RT-qPCR analysis; details: dose 100-1000 nM
Procedure, shortened: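 LS174t cells were treated for 24 h, then total RNA was Trizol-extracted from 10^6 cells and integrity-checked. 0.7 µg RNA was reverse transcribed and SYBR-type qPCR run for 40 cycles (95 °C 15 s, 60 °C 60 s), with melt-curve control. MYC or BRD4 mRNA was normalised to PPIA and ACTB by the ΔΔCq method. Experiments were run at least three times; mean ± SD.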

[9] = target: T2, von Hippel-Lindau disease tumor suppressor/Bromodomain-containing protein 4 (Homo sapiens); assay: PROTAC activity at BRD4/VHL E3 ligase in human fibroblast cells assessed as effect on MYC protein expression at 100 to 250 nM for 24 hrs by Western blot analysis; details: dose 100-250 nM
Procedure, shortened: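 Normal human dermal fibroblasts in 10% FCS medium were treated with 100 or 250 nM PROTAC. BRD4 and MYC protein were assessed by western blot (15 µg RIPA lysate, 10% SDS-PAGE, primary 1:1,000 overnight at 4 °C), with GAPDH/β-actin as loading control.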

[10] = target: T2, von Hippel-Lindau disease tumor suppressor/Bromodomain-containing protein 4 (Homo sapiens); assay: PROTAC activity at BRD4/VHL E3 ligase in human HT-29 cells assessed as decrease in MYC protein expression at 5 to 10 uM for 24 hrs by Western blot analysis; details: dose 5-10 µM; procedure, shortened: as §1
[11] = target: T2, von Hippel-Lindau disease tumor suppressor/Bromodomain-containing protein 4 (Homo sapiens); assay: PROTAC activity at BRD4/VHL E3 ligase in human LS174T cells assessed as complete BRD4 protein degradation at […] for 24 hrs by Western blot analysis
Procedure, shortened: (§2)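 LS174t cells (RPMI 1640, 10% FCS) were exposed to 1 nM–10 µM for 24 h. Lysates in RIPA with inhibitors and 2.5 mmol/l DTT; 15 µg protein was run on 10% SDS-PAGE and transferred to nitrocellulose. BRD4 or MYC primary antibodies were used at 1:1,000 overnight at 4 °C, HRP secondary 1:10,000, and GAPDH/β-actin as loading control. Detection was by chemiluminescence.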

[12] = target: T2, von Hippel-Lindau disease tumor suppressor/Bromodomain-containing protein 4 (Homo sapiens); assay: PROTAC activity at BRD4/VHL E3 ligase in human LS174T cells assessed as BRD4 protein degradation at 100 to 1000 nM for 24 hrs by Western blot analysis; details: dose 100-1000 nM; procedure, shortened: as §2
[13] = target: T2, von Hippel-Lindau disease tumor suppressor/Bromodomain-containing protein 4 (Homo sapiens); assay: PROTAC activity at BRD4/VHL E3 ligase in human SW480 cells assessed as decrease in BRD4 protein degradation at 5 to 10 uM for 24 hrs by Western blot analysis; details: dose 5-10 µM
Procedure, shortened: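 Eight CRC lines, including LS174t (RPMI 1640) and SW480 (DMEM/HamsF12), all with 10% FCS, were treated with PROTAC at 5 and 10 µM. BRD4 and MYC proteins were detected by immunoblot (RIPA lysate, 15 µg, 10% gel, primary 1:1,000 overnight at 4 °C), with GAPDH/β-actin as loading control.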

[14] = target: T2, von Hippel-Lindau disease tumor suppressor/Bromodomain-containing protein 4 (Homo sapiens); assay: PROTAC activity at BRD4/VHL E3 ligase in human HCT116 p53+/+ cells assessed as decrease in BRD4 protein degradation at 5 to 10 uM for 24 hrs by Western blot analysis; details: HCT-116, dose 5-10 µM; procedure, shortened: as §1
[15] = target: T2, von Hippel-Lindau disease tumor suppressor/Bromodomain-containing protein 4 (Homo sapiens); assay: PROTAC activity at BRD4/VHL E3 ligase in human HT-29 cells assessed as decrease in BRD4 protein degradation at 5 to 10 uM for 24 hrs by Western blot analysis; details: dose 5-10 µM; procedure, shortened: as §1
[16] = target: T2, von Hippel-Lindau disease tumor suppressor/Bromodomain-containing protein 4 (Homo sapiens); assay: PROTAC activity at BRD4/VHL E3 ligase in human COLO 320 cells assessed as decrease in MYC protein expression at 5 to 10 uM for 24 hrs by Western blot analysis; details: dose 5-10 µM; procedure, shortened: as §1
[17] = target: T2, von Hippel-Lindau disease tumor suppressor/Bromodomain-containing protein 4 (Homo sapiens); assay: PROTAC activity at BRD4/VHL E3 ligase in human HCT116 p53+/+ cells assessed as decrease in MYC protein expression at 5 to 10 uM for 24 hrs by Western blot analysis; details: HCT-116, dose 5-10 µM; procedure, shortened: as §1

T1 sequence (Q96SW2 whole entry, looked up, other chains not shown): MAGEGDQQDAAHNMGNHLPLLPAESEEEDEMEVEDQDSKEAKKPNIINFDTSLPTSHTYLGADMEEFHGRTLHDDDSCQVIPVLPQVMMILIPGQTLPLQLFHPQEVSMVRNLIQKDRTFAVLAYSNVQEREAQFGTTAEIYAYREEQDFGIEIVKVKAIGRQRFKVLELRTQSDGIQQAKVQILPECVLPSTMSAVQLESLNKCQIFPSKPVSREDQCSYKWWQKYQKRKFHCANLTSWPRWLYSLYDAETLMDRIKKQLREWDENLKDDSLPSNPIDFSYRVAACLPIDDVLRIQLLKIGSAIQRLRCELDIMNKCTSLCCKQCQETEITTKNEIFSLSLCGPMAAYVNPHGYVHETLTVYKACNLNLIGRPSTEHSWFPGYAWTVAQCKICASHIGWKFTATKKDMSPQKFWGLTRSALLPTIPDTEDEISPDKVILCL
T2 sequence (P40337 whole entry, looked up, other chains not shown): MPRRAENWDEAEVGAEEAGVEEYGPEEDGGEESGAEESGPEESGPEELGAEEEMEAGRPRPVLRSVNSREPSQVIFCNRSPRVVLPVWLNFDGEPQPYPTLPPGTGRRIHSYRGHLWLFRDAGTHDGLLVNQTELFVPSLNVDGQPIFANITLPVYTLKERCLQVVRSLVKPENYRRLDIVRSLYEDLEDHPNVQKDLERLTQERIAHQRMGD

Row | SMILES | Activity [1] | Activity [2] | Activity [3] | Activity [4] | Activity [5] | Activity [6] | Activity [7] | Activity [8] | Activity [9] | Activity [10] | Activity [11] | Activity [12] | Activity [13] | Activity [14] | Activity [15] | Activity [16] | Activity [17]
1 | Cc1sc2c(c1C)C(c1ccc(Cl)cc1)=N[C@@H](CC(=O)NCCCCNC(=O)COc1cccc3c1C(=O)N(C1CCC(=O)NC1=O)C3=O)c1nnc(C)n1-2 (some centres not stated) | Active | Active | Active | inactive | Active | inactive | Active | – | – | – | – | – | – | – | – | – | –
2 | Cc1ncsc1-c1ccc(CNC(=O)[C@@H]2C[C@@H](O)CN2C(=O)[C@@H](NC(=O)COCCOCCOCCNC(=O)C[C@@H]2N=C(c3ccc(Cl)cc3)c3c(sc(C)c3C)-n3c(C)nnc32)C(C)(C)C)cc1 | – | – | – | – | – | – | – | Active | inactive | Active | Active | Dose-Dependent Effect | Active | Active | Active | Active | Active
